Data set [1] has as its target T1, 11β-HSD2 (Homo sapiens, UniProt P80365).
T1 sequence (P80365 1-405): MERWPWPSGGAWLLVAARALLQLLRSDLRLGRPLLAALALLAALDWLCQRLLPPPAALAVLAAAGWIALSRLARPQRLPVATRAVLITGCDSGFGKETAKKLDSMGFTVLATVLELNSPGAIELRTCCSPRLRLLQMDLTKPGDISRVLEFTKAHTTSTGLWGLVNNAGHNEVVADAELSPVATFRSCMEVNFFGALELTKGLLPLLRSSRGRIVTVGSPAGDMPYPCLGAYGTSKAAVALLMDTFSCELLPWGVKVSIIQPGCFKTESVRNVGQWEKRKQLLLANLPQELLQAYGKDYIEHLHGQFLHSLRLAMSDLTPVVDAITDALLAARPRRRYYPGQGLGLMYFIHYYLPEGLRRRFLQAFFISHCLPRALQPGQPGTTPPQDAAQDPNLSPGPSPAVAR
The data set can be described thus: 11β-HSD2 activity in lysates of HEK-293 cells stably expressing human 11β-HSD2. To be noted: for inhibition at 20 µM: read-out: inhibition of 11β-HSD2 enzyme activity; for residual 11β-HSD2 activity: 20 μM test substance. In kind it is biochemical. The method, boiled down:
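Reactions were stopped with excess unlabeled cortisone/cortisol, giving about 20–25% conversion. Products were separated by TLC (chloroform:methanol 9:1) and counted by scintillation. Activity was normalized to vehicle; mean ± SD, ≥3 independent experiments.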

The target in a further data set is human 11β-HSD1 (Homo sapiens, UniProt P28845). In kind it is biochemical. To be noted: for activity against 11β-HSD1 (in words): HEK-293 lysates, recombinant human enzyme; for inhibition at 20 µM: read-out: inhibition of 11β-HSD1 enzyme activity. The method, boiled down:
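Lysates of HEK-293 cells stably co-expressing human 11β-HSD1 and H6PDH (HHH7 clone) were incubated 10 min at 37°C with 200 nM radiolabeled cortisone, 500 μM NADPH and test compound or DMSO vehicle (max 0.1%). Reactions were stopped with excess unlabeled cortisone/cortisol, giving about 20–25% conversion. Steroids were separated by TLC (chloroform:methanol 9:1) and counted by scintillation. Activity was normalized to vehicle; mean ± SD, ≥3 independent experiments. IC50 was skipped when residual activity at 20 μM exceeded 40%.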

A further data set concerns 11β-HSD1. To be noted: cited from earlier work.
In data set [2] the test system is 11β-HSD2. To be noted: cited from earlier work.
Another data set deals with T2, human 17β-HSD1 (Homo sapiens, UniProt P14061).
T2 sequence (P14061 1-328): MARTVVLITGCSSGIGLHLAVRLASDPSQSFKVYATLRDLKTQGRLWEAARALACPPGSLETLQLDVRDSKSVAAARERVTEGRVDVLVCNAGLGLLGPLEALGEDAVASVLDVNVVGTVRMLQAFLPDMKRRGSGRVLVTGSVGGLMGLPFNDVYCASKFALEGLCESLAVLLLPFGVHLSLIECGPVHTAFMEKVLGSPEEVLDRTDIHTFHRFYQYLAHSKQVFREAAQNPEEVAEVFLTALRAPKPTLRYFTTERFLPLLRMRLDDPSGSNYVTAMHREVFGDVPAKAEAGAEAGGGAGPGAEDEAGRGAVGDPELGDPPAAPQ
Briefly: 17β-HSD1 activity in lysates of transiently transfected HEK-293 cells. It counts as biochemical. The note with it: HEK-293 lysates, 200 nM estrone; data not shown. The gist of the method:
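Lysates of HEK-293 cells transiently expressing human 17β-HSD1 were incubated for 10 min at 37°C with 200 nM estrone (containing 50 nCi [2,4,6,7-3H]-estrone), 500 μM NADPH and test compound or DMSO vehicle. Steroids were separated by TLC, and substrate conversion was measured by scintillation counting. Activity was normalized to the vehicle control. Data are mean ± SD from at least three independent experiments.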

A further data set deals with T3, human 17β-HSD2 (Homo sapiens, UniProt P37059).
T3 sequence (P37059 1-387): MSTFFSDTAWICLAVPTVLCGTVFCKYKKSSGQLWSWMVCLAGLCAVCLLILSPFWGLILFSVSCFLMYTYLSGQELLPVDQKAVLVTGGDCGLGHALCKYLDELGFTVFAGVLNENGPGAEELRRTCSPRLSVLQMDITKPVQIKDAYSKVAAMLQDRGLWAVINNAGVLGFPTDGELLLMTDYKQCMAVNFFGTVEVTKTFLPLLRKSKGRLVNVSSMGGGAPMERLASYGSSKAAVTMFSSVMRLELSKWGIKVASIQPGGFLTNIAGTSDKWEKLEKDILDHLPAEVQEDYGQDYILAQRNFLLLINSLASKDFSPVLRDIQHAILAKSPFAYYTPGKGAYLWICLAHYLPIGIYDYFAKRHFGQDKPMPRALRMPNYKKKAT
Briefly: 17β-HSD2 activity in lysates of transiently transfected HEK-293 cells. In kind it is biochemical. To be noted: HEK-293 lysates, 200 nM estradiol; data not shown. The gist of the method:
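Lysates of HEK-293 cells transiently expressing human 17β-HSD2 were incubated for 10 min at 37°C with 200 nM estradiol (containing 50 nCi [2,4,6,7-3H]-estradiol), 500 μM NAD+ and test compound or DMSO vehicle. Steroids were separated by TLC, with conversion quantified by scintillation counting. Results were normalized to the vehicle control. Data are mean ± SD from at least three independent experiments.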

Data set [3] has as its target T1, 11β-HSD2. The data set can be described thus: 11β-HSD2 activity in intact SW-620 cells. In kind it is cell-based. The method, boiled down: (§1)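 Cells were grown in DMEM with 10% FBS (SW-620 passages 11–15, MCF-7 passages 19–27) and seeded at 100 000 (SW-620) or 50 000 (MCF-7) per well. After 24 h, medium was replaced by steroid- and serum-free DMEM with vehicle or inhibitor plus radiolabeled cortisol (10 nCi; 50 nM final). Incubation was at 37°C for 4 h (SW-620) or 5 h (MCF-7). Conversion was read by TLC and scintillation counting.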

Data set [4] has as its target T1, 11β-HSD2. Briefly: 11β-HSD2 activity in intact MCF-7 cells. In kind it is cell-based. The method, boiled down: as §1
Data set [5] concerns the target T1, 11β-HSD2. In kind it is biochemical. The note with it: preincubation 0, 5, 20 min at 4°C or 10 min followed by dilution. The method, boiled down:
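Lysates of HEK-293 cells expressing human 11β-HSD2 were preincubated with test compound for 0, 5 or 20 min at 4°C before activity measurement. Alternatively, lysates were preincubated 10 min with compound, then diluted 1:2 or 1:4 before measuring 11β-HSD2 activity (radiolabeled cortisol, NAD+, TLC/scintillation). Data were normalized to DMSO control; mean ± SD, ≥3 independent experiments.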

The conditions of data set [6]: predominately to albumin; cited from earlier work.
For data set [7] the following is noted: pulmonary alveolar cells; cited from earlier work.

Chain of human 11β-HSD1 (P28845 whole entry): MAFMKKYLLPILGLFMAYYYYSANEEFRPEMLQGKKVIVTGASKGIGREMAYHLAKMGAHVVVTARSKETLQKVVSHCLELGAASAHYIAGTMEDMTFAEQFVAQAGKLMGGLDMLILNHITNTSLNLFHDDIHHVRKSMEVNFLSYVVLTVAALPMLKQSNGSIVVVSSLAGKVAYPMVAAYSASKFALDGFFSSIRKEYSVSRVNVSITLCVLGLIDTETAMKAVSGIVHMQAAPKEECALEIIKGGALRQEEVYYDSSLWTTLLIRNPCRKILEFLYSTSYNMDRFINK

As to `CCCSc1ccc2nc(NC(=O)OC)[nH]c2c1` [Albendazole], the “activity against 11β-HSD2 (in words)” value at 11β-HSD2 [1] (HEK-293 lysates, recombinant human enzyme) was “inactive”. For the same compound, at human 11β-HSD1, the “activity against 11β-HSD1 (in words)” value is “inactive”.
Regarding `CC(=O)N1CCN(c2ccc(OCC3COC(Cn4ccnc4)(c4ccc(Cl)cc4Cl)O3)cc2)CC1` (centres unmarked) [Ketoconazole], the “inhibitory effect toward 11β-HSD1 (in words)” value with 11β-HSD1 is “weak inhibitory effects”. In addition, in the data set on 11β-HSD2 [2], the “inhibitory effect toward 11β-HSD2 (in words)” value is reported as “weak inhibitory effects”.
As usually defined, the IC50 is the concentration that inhibits the measured activity by half. On to `CC(O)C(C)n1ncn(-c2ccc(N3CCN(c4ccc(OCC5COC(Cn6cncn6)(c6ccc(Cl)cc6Cl)O5)cc4)CC3)cc2)c1=O` (centres unmarked) [OHI, hydroxyitraconazole], for which the IC50 is 0.223 ± 0.031 µM at 11β-HSD2 [1], 0.82 ± 0.18 µM against 11β-HSD2 [3] and 0.68 ± 0.2 µM against 11β-HSD2 [4]. The “inhibition of human 11β-HSD2 (in words)” value at 11β-HSD2 [1] (5 μM, HEK-293 lysates, 200 nM cortisol) is listed as “complete inhibition”. In addition, on human 17β-HSD1, the “inhibition of 17β-HSD1 activity” value was “None of the compounds inhibited 17β-HSD1 or 17β-HSD2 activity”. On human 17β-HSD2, the “inhibition of 17β-HSD2 activity” value is recorded as “None of the compounds inhibited 17β-HSD1 or 17β-HSD2 activity”. Further, on 11β-HSD2 [5], the “irreversible 11β-HSD2 inhibition” value is on record as “excluded”. Besides, the plasma protein binding in [6] is listed as 99.6%.
For orientation: inhibition means the percentage by which the read-out fell short of the control. Consider `CCN(CC)Cc1cc(Nc2ccnc3cc(Cl)ccc23)ccc1O` [amodiaquine], for which the inhibition at 20 µM at 11β-HSD2 [1] and at human 11β-HSD1 was less than 40% throughout.
Consider `Clc1ccc(CCC(Cn2ccnc2)Sc2c(Cl)cccc2Cl)cc1` (centres unmarked) [butoconazole], for which the “residual 11β-HSD2 activity” value on 11β-HSD2 [1] (HEK-293 lysates) came to 44%. Also, the inhibition at 20 µM at human 11β-HSD1 was not below 50%.
Take `CCN(CC)CCCC(C)Nc1ccnc2cc(Cl)ccc12` (centres unmarked) [chloroquine]: the inhibition at 20 µM at 11β-HSD2 [1] and on human 11β-HSD1 was less than 40% each time.
Turning to `CCC[C@@H]1C[C@@H](C(=O)N[C@@H]([C@H]2O[C@H](SC)[C@H](O)[C@@H](O)[C@H]2O)[C@H](C)Cl)N(C)C1` [clindamycin], the inhibition at 20 µM at 11β-HSD2 [1] and on human 11β-HSD1 was less than 40% throughout.
For the compound `Cc1onc(-c2ccccc2Cl)c1C(=O)N[C@@H]1C(=O)N2[C@@H]1SC(C)(C)[C@@H]2C(=O)O` [cloxacillin], the inhibition at 20 µM at 11β-HSD2 [1] and on human 11β-HSD1 was less than 40% throughout.
As for `Cc1onc(-c2c(F)cccc2Cl)c1C(=O)N[C@@H]1C(=O)N2[C@@H]1SC(C)(C)[C@@H]2C(=O)O` [flucloxacillin], the inhibition at 20 µM at 11β-HSD2 [1] and on human 11β-HSD1 was less than 40% throughout.
In the case of `CC(=O)O[C@H]1C[C@@]2(C)[C@@H](C[C@@H](O)[C@H]3[C@@]4(C)CC[C@@H](O)[C@@H](C)[C@@H]4CC[C@@]32C)/C1=C(\CCC=C(C)C)C(=O)O` [fusidic acid], the inhibition at 20 µM at 11β-HSD2 [1] and at human 11β-HSD1 was less than 40% each time.
For the compound `CCC[C@@H]1C[C@@H](C(=O)N[C@@H]([C@H]2O[C@H](SC)[C@H](O)[C@@H](O)[C@H]2O)[C@@H](C)O)N(C)C1` [lincomycin], the inhibition at 20 µM on 11β-HSD2 [1] and on human 11β-HSD1 was less than 40% throughout.
For `CCOc1ccc2ccccc2c1C(=O)N[C@@H]1C(=O)N2[C@@H]1SC(C)(C)[C@@H]2C(=O)O` [nafcillin], the inhibition at 20 µM on 11β-HSD2 [1] and at human 11β-HSD1 was less than 40% each time.
For the compound `N=C(N)c1ccc(OCCCCCOc2ccc(C(=N)N)cc2)cc1` [pentamidine], the inhibition at 20 µM on 11β-HSD2 [1] and at human 11β-HSD1 was less than 40% each time.
Turning to `CC[C@@H]([C@H](C)O)n1ncn(-c2ccc(N3CCN(c4ccc(OC[C@@H]5CO[C@@](Cn6cncn6)(c6ccc(F)cc6F)C5)cc4)CC3)cc2)c1=O` [posaconazole], the 50% inhibitory concentration (IC50) on 11β-HSD2 [1] turned out to be 0.46 ± 0.098 µM. Further, the “IC25 for 11β-HSD2” value against 11β-HSD2 [1] (as determined in HEK-293 cell lysates) is 0.237 µM. Besides, the “activity against 11β-HSD1 (in words)” value at human 11β-HSD1 is given as “inactivity towards 11β-HSD1”. Further, on human 17β-HSD1, the “inhibition of 17β-HSD1 activity” value was “None of the compounds inhibited 17β-HSD1 or 17β-HSD2 activity”. Further, on human 17β-HSD2, the “inhibition of 17β-HSD2 activity” value is listed as “None of the compounds inhibited 17β-HSD1 or 17β-HSD2 activity”. In addition, the “residual 11β-HSD2 activity” value was “approximately 60%” on 11β-HSD2 [3] (SW-620 cells, 5 μM) and approximately 40% on 11β-HSD2 [4] (MCF-7 cells, 5 μM). Moreover, on 11β-HSD2 [5], the “irreversible 11β-HSD2 inhibition” value is “excluded”. For the same compound, in data set [6], the plasma protein binding is not below 98%. In addition, in data set [7], the “concentration in pulmonary alveolar cells compared with plasma” value is 31-42 fold.
On to `CCCN(CCC)S(=O)(=O)c1ccc(C(=O)O)cc1` [probenecid], for which the inhibition at 20 µM on 11β-HSD2 [1] and on human 11β-HSD1 was less than 40% throughout.
Consider `Clc1ccc(C(Cn2ccnc2)OCc2csc3c(Cl)cccc23)c(Cl)c1` (centres unmarked) [sertaconazole], for which the “residual 11β-HSD2 activity” value at 11β-HSD2 [1] (HEK-293 lysates) is 61%. For the same compound, the inhibition at 20 µM at human 11β-HSD1 is not below 50%.
In the same order, the values of `Clc1ccc(C(Cn2ccnc2)OCc2ccsc2Cl)c(Cl)c1` (centres unmarked) [tioconazole] are 50% and not below 50%.
For orientation: Km means the concentration of substrate that gives half-maximal velocity. With `CC(C)(C)C(=O)C(Oc1ccc(Cl)cc1)n1cncn1` (centres unmarked) [triadimefon], the IC50 with 11β-HSD1 (read-out: IC50 as competitive inhibitor of 11β-HSD1) is 15 µM. Also, in the data set on 11β-HSD1 (read-out: Km as substrate of 11β-HSD1), the Michaelis constant (Km) was 3.5 µM.
